Consider 25 molecules from ChEMBL document CHEMBL1926658, “The design, synthesis and biological evaluations of C-6 or C-7 substituted 2-hydroxyisoquinoline-1,3-diones as inhibitors of hepatitis C virus” (Bioorg Med Chem, 2012).

The subject of data set [1] is Hepatitis C virus. Kind of data set: Antiviral activity against HCV genotype 1b infected in human HuH7 cells assessed as reduction in luciferase activity at 10 uM after 3 days. The format is functional, Hepacivirus hominis, Huh-7. Further details: scale not given: the % may be the effect or the level left. A digest of the protocol: (§1)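 Huh-7/HCV1b-Rluc genotype 1b replicon cells plated at 6 × 10³/well without G418; next day compound in DMSO added, 37 °C/5% CO₂ for 3 days. Live-cell renilla luciferase substrate (1:1000) added, luminescence read immediately. Triplicates, ≥2 independent runs. Single-point tests at 10 µM with ribavirin (10 µM) and 2'-C-methyl adenosine (500 nM) controls; EC₅₀ from eight serial dilutions versus vehicle.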

Data set [2] is described as follows: Cytotoxicity against human HuH7 cells infected with HCV1b assessed as cell viability at 10 uM after 3 days by MTS assay. The format is cell-based, Huh-7. The conditions noted are these: read-out: Activity. A digest of the protocol:
(§2)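 Replicon cells (Huh-7/HCV1b-Rluc) seeded at 6 × 10³/well minus G418, then exposed next day to compound in DMSO for three days at 37 °C/5% CO₂. Viability read with MTS reagent (CellTiter 96 AQueous One) by absorbance at […]. CC₅₀ taken as concentration reducing proliferation by 50%, fitted from eight serial dilutions against vehicle-treated cells.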
For orientation: Formazan colour is commonly taken as a measure of viable cells.

Data set [3] deals with Hepatitis C virus. In words: Antiviral activity against HCV genotype 1b infected in human HuH7 cells after 3 days by renilla luciferase reporter assay. The format is functional, organism-based, Hepacivirus hominis. The conditions noted are these: Huh-7, 72 h. A digest of the protocol:
as §1
(In general: Reporter assays use an easily measured gene product as a stand-in for the process of interest.)

Data set [4] in a line: Cytotoxicity against human HuH7 cells infected with HCV1b after 3 days by MTS assay. The format is cell-based, Huh-7. A digest of the protocol: as §2
Data set [5] can be described thus: Therapeutic index, ratio of CC50 for human HuH7 cells infected with HCV1b to EC50 for HCV genotype 1b. The format is cell-based, Huh-7. The conditions noted are these: read-out: Ratio CC50/EC50. The method in brief: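 Index computed as CC₅₀/EC₅₀, both values from 3-day assays in Huh-7/HCV1b-Rluc replicon cells: EC₅₀ from renilla luciferase signal, CC₅₀ from MTS absorbance at 450 nm, each fitted from eight serial dilutions against vehicle.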

Data set [6] concerns Hepatitis C virus. In words: Inhibition of recombinant HCV genotype 1b NS5B polymerase activity after 3 hrs by scintillation proximity assay. Further details: species or system Hepatitis C virus subtype 1b. The method in brief:
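Started with 450 nM oligo-U12 primer, 30 nM UTP, 75 nM poly(A) template and ³H-UTP; 3 h at room temperature, scintillation proximity read-out. Duplicates, ≥2 repeats; IC₅₀ from eight serial dilutions.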
For orientation: In a scintillation proximity assay essentially only radioactivity close to the scintillant gives light.

The nature of data set [7]: Inhibition of HCV NS5b RNA-dependent RNA polymerase. Further details: species or system Hepacivirus hominis.

For `O=C1Cc2cc(-c3ccc(C(F)(F)F)cc3)ccc2C(=O)N1O`, in data set [1], the Activity is listed as 93%. Also, in data set [2], the viability at 72 h, 10 µM is 29%.
In the same order, the values of `O=C1Cc2cc(-c3csc4ccccc34)ccc2C(=O)N1O` are 95% and 34%.
For `O=C1Cc2ccc(-c3cc4ccccc4o3)cc2C(=O)N1O` the same measures were 83% and 33%.
As for `COc1cccc(-c2ccc3c(c2)C(=O)N(O)C(=O)C3)c1`, the Activity in data set [1] came to 54%. The viability at 72 h, 10 µM in data set [2] was determined as 37%.
By EC50 is commonly meant the concentration at which the effect is half-maximal. The CC50 is the concentration that lowers cell viability or growth by half. The IC50 is the concentration that inhibits the measured activity by half. In the case of `O=C1Cc2ccc(I)cc2C(=O)N1O`, the Activity in data set [1] was 79%. Besides, the viability at 72 h, 10 µM in data set [2] was determined as 86%. Further, in data set [3], a half-maximal response (EC50) required 3.9 µM. In data set [4], this molecule came in with a CC50 at 72 h of 27 µM. The selectivity ratio in data set [5] worked out at 6.9. Also, the half-maximal inhibitory concentration (IC50) in data set [6] came out at 15 µM.
As to `O=C1Cc2cc(-c3ccc4c(c3)OCO4)ccc2C(=O)N1O`, the Activity in data set [1] stood at 28%. Also, in data set [2], the viability at 72 h, 10 µM turned out to be 79%.
For `O=C1Cc2cc(-c3cccc4c3sc3ccccc34)ccc2C(=O)N1O` the same measures were 95% and 32%.
`O=C1Cc2cc(-c3ccc(F)c(F)c3)ccc2C(=O)N1O`: the Activity in data set [1] was found to be 78%. Further, the viability at 72 h, 10 µM in data set [2] is 34%.
For `O=C1Cc2ccc(-c3ccc(F)c(Cl)c3)cc2C(=O)N1O`, in data set [1], the Activity is 30%. For the same molecule, the viability at 72 h, 10 µM in data set [2] came out at 83%. Besides, the IC50 in data set [6] is 7.1 µM.
For `O=C1Cc2cc(-c3ccco3)ccc2C(=O)N1O`, in data set [1], the Activity was found to be 89%. The viability at 72 h, 10 µM in data set [2] came out at 96%. The molecule further returned an EC50 in data set [3] of 1.9 µM. For the same molecule, it took 13 µM to reach half-maximal cytotoxicity in data set [4] (CC50 at 72 h). For the same molecule, the selectivity ratio in data set [5] is 6.8. Moreover, in data set [6], the IC50 was found to be 1.3 µM.
On to `O=C1Cc2cc(-c3ccc(F)cc3)ccc2C(=O)N1O`, for which the Activity in data set [1] was 73%. Further, the viability at 72 h, 10 µM in data set [2] was 90%. For the same molecule, it took 9.6 µM to reach a half-maximal effect in data set [3] (EC50). Besides, in data set [4], it took 11 µM to reach half-maximal cytotoxicity (CC50 at 72 h). In addition, in data set [5], the selectivity ratio came out at 1.2. The IC50 in data set [6] stood at 20 µM.
In data set [3], `NC(=O)c1ncn([C@@H]2O[C@H](CO)[C@@H](O)[C@H]2O)n1` [RIBAVIRIN] registered an EC50 of 14 µM. Moreover, the midpoint of cytotoxicity in data set [4], the CC50 at 72 h, lay at 32 µM. For the same molecule, in data set [5], the selectivity ratio came to 2.3.
Take `O=C1Cc2cc(-c3ccsc3)ccc2C(=O)N1O`: the Activity in data set [1] came to 72%. For the same molecule, the viability at 72 h, 10 µM in data set [2] was 100%. In addition, the EC50 in data set [3] turned out to be 44 µM. The molecule further had a CC50 at 72 h in data set [4] of 98 µM. In data set [5], the selectivity ratio was found to be 2.2. Also, the IC50 in data set [6] amounted to 9 µM.
For `Cc1ccc(-c2ccc3c(c2)CC(=O)N(O)C3=O)o1`, in data set [1], the Activity was 76%. In addition, in data set [2], the viability at 72 h, 10 µM was 87%. This molecule came in with an EC50 in data set [3] of 4.3 µM. The molecule further came in with a CC50 at 72 h in data set [4] of 11 µM. The selectivity ratio in data set [5] was determined as 2.6. In addition, in data set [6], the IC50 was 18 µM.
Turning to `O=C1Cc2cc(-c3cccs3)ccc2C(=O)N1O`, in data set [1], the Activity was 93%. Also, the viability at 72 h, 10 µM in data set [2] is 100%. The molecule also returned a 50% effective concentration (EC50) in data set [3] of 1.7 µM. This molecule gave a CC50 at 72 h in data set [4] of 18 µM. In data set [5], the selectivity ratio was determined as 11. The IC50 in data set [6] was 7.3 µM.
With `O=C1Cc2ccc(-c3cccs3)cc2C(=O)N1O`, in data set [1], the Activity is listed as 99%. In addition, the viability at 72 h, 10 µM in data set [2] turned out to be 21%.
In the case of `N#Cc1cc(COc2cccc(C(=O)/C=C(\O)C(=O)O)c2)c(Cl)cc1Cl`, the IC50 in data set [6] was found to be 0.015 µM; in data set [7], 0.045 µM.
`O=C1Cc2cc(-c3cc4ccccc4o3)ccc2C(=O)N1O`: the Activity in data set [1] is listed as 73%. Also, the viability at 72 h, 10 µM in data set [2] turned out to be 46%.
Turning to `O=C1Cc2ccc(-c3ccco3)cc2C(=O)N1O`, the Activity in data set [1] was 51%. Moreover, the viability at 72 h, 10 µM in data set [2] worked out at 21%. The IC50 in data set [6] stood at 18 µM.
In the case of `O=C1Cc2ccc(-c3ccc(F)c(F)c3)cc2C(=O)N1O`, the Activity in data set [1] is 100%. Further, the viability at 72 h, 10 µM in data set [2] turned out to be 33%.
With `O=C1Cc2cc(-c3ccoc3)ccc2C(=O)N1O`, the Activity in data set [1] came to 100%. For the same molecule, the viability at 72 h, 10 µM in data set [2] worked out at 52%. The IC50 in data set [6] is 11 µM.
As for `C[C@@]1(O)[C@H](O)[C@@H](CO)O[C@H]1n1cnc2c(N)ncnc21`, the CC50 at 72 h in data set [4] is 55 µM. For the same molecule, the selectivity ratio in data set [5] was found to be 270.
As for `O=C1Cc2cc(-c3cccc(-c4ccccc4)c3)ccc2C(=O)N1O`, in data set [1], the Activity came to 95%. In addition, the viability at 72 h, 10 µM in data set [2] was found to be 23%.
On to `O=C1Cc2cc(-c3cccc4c3oc3ccccc34)ccc2C(=O)N1O`, for which, in data set [1], the Activity is 98%. For the same molecule, the viability at 72 h, 10 µM in data set [2] stood at 28%.
For `CS(=O)(=O)c1ccc(-c2ccc3c(c2)CC(=O)N(O)C3=O)cc1` the same measures were 3% and 100%.
